# Screening data: PubChem BioAssay, several laboratories
# AHR activator: AHR activators, primary screen, cell-based, luminescence, luciferase reporter, human; AHR-responsive luciferase reporter cells; activation, % at 5 µM; hit rate 2.5% among 320,000; in the data active = activation above about 47%;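 also: 0% = vehicle wells and 100% = reference agonist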
# FXIa inh: human FXIa protease inhibitors, primary screen, biochemical, 1536-well. inhibition, % at 5 µM. purified FXIa, Boc-Glu-Ala-Arg-AMC fluorogenic substrate. Coagulation factor XI (Homo sapiens), P03951. hit rate 0.14% among 220,000;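 active = inhibition of at least 40%; inactive = inhibition below 40%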;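 also: fluorescence of freed AMC excited at 355 nm; 0% = enzyme without compound and 100% = no enzyme blank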
# hK5 inh: human KLK5 protease inhibitors, primary screen, biochemical, 1536-well. hit rate 0.59% among 210,000. recombinant hK5, fluorogenic AMC substrate cleavage. inhibition, % at 5 µM. AID 873, 2007;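 active = inhibition of 40% or more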;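 also: 0% = enzyme controls without compound and 100% = no-enzyme blanks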
# Target sequence (Q9Y337 67-293 limits assumed): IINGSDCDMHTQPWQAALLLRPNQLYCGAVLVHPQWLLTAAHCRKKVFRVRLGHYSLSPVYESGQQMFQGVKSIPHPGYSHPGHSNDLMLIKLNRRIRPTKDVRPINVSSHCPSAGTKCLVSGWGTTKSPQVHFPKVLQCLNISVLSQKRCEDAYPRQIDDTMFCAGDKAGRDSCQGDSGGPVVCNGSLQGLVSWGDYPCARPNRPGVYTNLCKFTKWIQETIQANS
# STAT3 act: IL-6 driven STAT3 reporter potentiators, primary screen, U3A cells, luciferase, luminescence, MLSCN library | IL-6 STAT3-luciferase reporter; 100% = signal with IL-6 EC80 alone | AID 871, 2007 | hit rate 0.91% among 190,000 | activation (% of control), % at 5.6 µM;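 active = activation above the screen-wide mean of compound activation plus 3 SD, cut at about 130% in these data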;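 also: 0% = background luminescence of wells with medium and substrate only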
#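 Material: STAT3-luciferase reporter U3A cells. Controls: IL-6-treated wells, 100% activation. Read-out: % activation versus median of IL-6-stimulated wells. Probe or stimulus: IL-6 stimulus at 33 ng/mL final. Timing: compound 1 h, then IL-6 6 h at 37 °C. Signal: reporter luminescence signal.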
# FXIIa inh 1536: human FXIIa protease inhibitors, primary screen, biochemical, 1536-well; Coagulation factor XII (Homo sapiens), P00748; purified FXIIa, Boc-QGR-AMC fluorogenic substrate, 2 h; inhibition, % at 5 µM; hit rate 0.3% among 220,000; in the data active = inhibition above about 40%;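 also: 0% = enzyme with no compound and 100% = blank without enzyme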
# thrombin 1536: human alpha-thrombin inhibitors, primary screen, counter-screen for coagulation protease inhibitor project, biochemical, 1536-well, fluorogenic AMC substrate | inhibition, % at 5 µM | hit rate 0.26% among 220,000 | AID 1046, 2008 | Boc-VPR-AMC fluorogenic substrate cleavage;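 active = inhibition at or above 40%; inactive = inhibition below 40%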;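 also: 0% = enzyme with no compound and 100% = wells without enzyme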
#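 Material: Human alpha-thrombin protein | Buffer or medium: pH 7.5 Tris-saline with Tween 20 | Reagent: Boc-VPR-AMC substrate, 15 µM final | Schedule: Reaction at ambient temperature | Detection: AMC fluorescence at 355 nm excitation and 460 nm emission | Evaluation: Percent inhibition scaled between no-compound controls and no-enzyme blanks | Controls: no-compound enzyme wells and no-enzyme blanks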
# AHR act confirm: AHR activators, confirmation, cell-based, luminescence, luciferase reporter, human. shares compounds with AHR activator. human cells, AHR-responsive luciferase reporter. activation, % at 9 µM. hit rate 87% among 2,300. AID 2845, 2010; in the data active = activation above about 49%;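 also: HepG2 hepatoma cells carrying a DRE-driven firefly luciferase reporter; 0% = vehicle wells and 100% = reference agonist wells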
# PXR counter: human PXR activators, counter-screen for AHR activator project, cell-based, luciferase luminescence; shares compounds with AHR activator; cell-based PXR reporter; activation, % at 11.6 µM; hit rate 88% among 2,300; AID 434939, 2010; in the data active = activation above about 11%;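 also: human hepatoma DPX-2 cells expressing full-length human PXR; 0% = DMSO and 100% = reference agonist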
# An asterisk follows results filed as active; x = no result given. A selection: hits, their analogues and other compounds. The true share with any hit is near 3.5%.
SMILES,AHR activator,FXIa inh,hK5 inh,STAT3 act,FXIIa inh 1536,thrombin 1536,AHR act confirm,PXR counter
N/C(=N\c1nc2ccccc2o1)NC(=O)c1ccccc1Br,95.3*,-1.6,-10.1,x,6.5,-8.4,42.8,28.1*
CC(C)OCCCNC(=O)C(NS(=O)(=O)c1ccc2c(c1)c(=O)n(C)c(=O)n2C)c1ccccc1 (stereo unspecified),-1.6,-2.9,-1.1,102.0,2.4,-10.4,x,x
S=c1[nH]nc(-c2cccs2)n1/N=C/c1c(Cl)cccc1Cl,19.0,-1.8,3.2,99.2,5.6,-11.5,x,x
O=C(N/N=C/C1CC2CCC1C2)c1c[nH]c2ccccc12 (stereo unspecified),86.8*,-1.6,0.4,106.7,10.3,-6.5,18.9,5.1
Cc1nc(N)sc1-c1csc(Nc2ccccc2)n1,81.2*,2.7,-12.5,128.3,-1.9,2.8,147.0*,19.9*
CN=C(Nc1ccc(Cl)cc1)c1cccc(C(F)(F)F)c1,83.7*,-4.9,-0.9,95.3,-2.9,0.4,89.0*,55.6*
COc1ccc(Nc2nc3cc(C)ccc3cc2C#N)cc1,107.6*,x,x,x,x,x,93.7*,14.9*
Cc1cccc(-c2nsc(SCC(=O)Nc3ccc4c(c3)OCO4)n2)c1,105.2*,5.9,3.3,106.6,5.0,-5.2,21.4,15.8*
COc1ccccc1-c1nc2s/c(=C\c3cccs3)c(=O)n2n1,12.9,4.6,-6.3,114.6,-14.7,6.9,x,x
O=C(COc1ccc(C(=O)c2ccccc2)cc1)Nc1cccnc1,1.7,x,x,x,x,x,x,x
COc1cc2[nH]c(=S)n(Cc3ccco3)c(=O)c2cc1OC,82.1*,-5.9,-7.8,102.5,11.8,-1.1,83.8*,71.8*
CN(C)S(=O)(=O)c1ccc(Cl)c(C(=O)NC2=NCCS2)c1,9.7,x,x,x,x,x,x,x
COc1ccccc1-n1nnnc1SCC(=O)Nc1ccc(C)c(N)c1,93.6*,x,x,x,x,x,80.9*,58.5*
Cn1ncc2c(Nc3ccc(Br)cc3)nc(Nc3ccc(Br)cc3)nc21,111.6*,11.4,2.1,x,11.1,0.0,104.0*,13.0*
CCNC(=S)N/N=C/c1cccc(OCc2c(F)cccc2Cl)c1,4.1,1.4,-6.9,91.8,11.3,-8.1,x,x
Cc1onc(-c2c(Cl)cccc2Cl)c1COC(=O)c1ccc(Cl)cc1,3.2,-11.7,16.8,x,4.4,-4.6,x,x
O=C(CN1C2=NCCN2c2ccccc21)C12CC3CC(CC(C3)C1)C2,82.4*,7.0,-22.0,115.7,15.7,-2.9,47.9*,57.8*
CCn1nnnc1SCC(=O)Nc1ccc2c(c1)OCO2,37.1,7.2,-8.7,100.9,16.6,1.8,x,x
COCCCNC(=O)c1sc2ncnc(N3CCc4ccccc4C3)c2c1C,100.0*,-2.4,-4.8,100.3,7.8,0.9,81.6*,20.1*
Cc1ccc(-c2nc3ncccc3o2)cc1NC(=O)c1ccccc1,4.7,-6.4,-2.9,x,7.7,2.9,x,x
CCOC(=O)C1CCN(C(=O)/C=C/c2ccc3c(c2)OCO3)CC1,7.5,x,x,x,x,x,x,x
O=c1c(Oc2ccccc2F)coc2cc(OCc3cnn(-c4ccccc4)c3)ccc12,0.8,4.5,-23.9,86.9,8.8,-0.6,x,x
O=C(/C=C\c1ccccc1)Nc1nccs1,111.1*,15.5,-5.3,81.3,24.6,-2.6,72.9*,20.7*
CCOC(=O)[C@@H]1[C@H]2COc3cc(OC)ccc3[C@@H]2N2C(=O)N(c3ccccc3)C(=O)[C@]12C,0.6,x,x,x,x,x,x,x
COc1ccc(C2C(C(=O)NCC3CCCO3)c3cc(OC)c(OC)cc3C(=O)N2C)cc1OC (stereo unspecified),0.0,0.9,-16.6,99.6,21.4,3.3,x,x
CCn1c(/C=C/c2ccccc2)nc2ccccc21,14.5,-4.6,-0.7,86.5,-17.7,-7.3,x,x
